Calls of active or inactive are those of the source. The calls are words filed in the database; no cut-off is given here.
How the values were obtained:
Format in all cases: functional
[1] = system: U2OS; assay: Growth inhibition of human U2OS cells at 20 uM after 72 hrs by alamar blue assay; details: for inhibition of growth at 20 µM: read-out: GI
Outline: (§1)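 Single-concentration screen at 20 μM with 72 h exposure across a panel of cancer lines: lung A549, pancreatic AsPC1, colon HT29, breast MDA-MB-231, prostate PC3, ovarian SKOV3 and bone U2OS. Growth inhibition read after 72 h.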

[2] = system: SK-OV-3; assay: Growth inhibition of human SKOV3 cells at 20 uM after 72 hrs by alamar blue assay; details: for inhibition of growth at 20 µM: SK-OV-3, 72 h, read-out: GI; outline: as §1
[3] = system: PC-3; assay: Growth inhibition of human PC3 cells at 20 uM after 72 hrs by alamar blue assay; details: for inhibition of growth at 20 µM: PC-3, 72 h, read-out: GI; outline: as §1
[4] = system: A549; assay: Growth inhibition of human A549 cells at 20 uM after 72 hrs by alamar blue assay; details: for inhibition of growth at 20 µM: A549, 72 h, read-out: GI; outline: as §1
[5] = system: ASPC1; assay: Growth inhibition of human AsPC1 cells at 20 uM after 72 hrs by alamar blue assay; details: for inhibition of growth at 20 µM: ASPC1, 72 h, read-out: GI; outline: as §1
[6] = system: MDA-MB-231; assay: Growth inhibition of human MDA-MB-231 cells at 20 uM after 72 hrs by alamar blue assay; details: for inhibition of growth at 20 µM: MDA-MB-231, 72 h, read-out: GI; outline: as §1
[7] = system: HT-29; assay: Growth inhibition of human HT-29 cells at 20 uM after 72 hrs by alamar blue assay; details: for inhibition of growth at 20 µM: HT-29, 72 h, read-out: GI; outline: as §1

For `S=C(Nc1ccccc1)Nc1ccc2nc(-c3ccco3)c(-c3ccco3)nc2c1`, the inhibition of growth at 20 µM [1] was 21.4%, the “growth inhibition (GI)” value [2] was “inactive” and the inhibition of growth at 20 µM [3] was 56.8%. For the same compound, the inhibition of growth at 20 µM [4] was 18%, the “growth inhibition (GI)” value [5] was “inactive” and the inhibition of growth at 20 µM [6] was 19.1%. The inhibition of growth at 20 µM [7] was 26.1%.

Compound `O=C(Nc1ccc(Cl)cc1)Nc1ccc2nc(-c3ccco3)c(-c3ccco3)nc2c1` has an inhibition of growth at 20 µM [1] of 87.4%, an inhibition of growth at 20 µM [2] of 55.8% and an inhibition of growth at 20 µM [3] of 86.4%. For the same compound, the inhibition of growth at 20 µM [4] was 99.2%, the inhibition of growth at 20 µM [5] was 81.1% and the inhibition of growth at 20 µM [6] was 92.5%. For the same compound, the inhibition of growth at 20 µM [7] was 86.3%.

In the case of `O=C(Nc1ccc(-c2ccccc2)cc1)Nc1ccc2nc(-c3ccco3)c(-c3ccco3)nc2c1`, the inhibition of growth at 20 µM [1] was 46.9%, the “growth inhibition (GI)” value [2] was “inactive” and the inhibition of growth at 20 µM [3] was 88.5%. For the same compound, the inhibition of growth at 20 µM [4] was 13.8%, the “growth inhibition (GI)” value [5] was “inactive” and the inhibition of growth at 20 µM [6] was 50.2%. It also gave an inhibition of growth at 20 µM [7] of 72.4%.

`O=C(Nc1ccccc1)Nc1ccc2nc(-c3ccco3)c(-c3ccco3)nc2c1` showed an inhibition of growth at 20 µM [1] of 59.6%, an inhibition of growth at 20 µM [2] of 24.7% and an inhibition of growth at 20 µM [3] of 70.6%. For the same compound, the inhibition of growth at 20 µM [4] was 54.6%, the inhibition of growth at 20 µM [5] was 9.6% and the inhibition of growth at 20 µM [6] was 31.3%. It also gave an inhibition of growth at 20 µM [7] of 52.1%.

For `Cc1ccc(S(=O)(=O)N(c2ccc3nc(-c4ccco4)c(-c4ccco4)nc3c2)S(=O)(=O)c2ccc(C)cc2)cc1`, the “growth inhibition (GI)” value [1] was “inactive”, the “growth inhibition (GI)” value [2] was “inactive” and the “growth inhibition (GI)” value [3] was “inactive”. For the same compound, the “growth inhibition (GI)” value [4] was “inactive”, the “growth inhibition (GI)” value [5] was “inactive” and the “growth inhibition (GI)” value [6] was “inactive”. The “growth inhibition (GI)” value [7] was “inactive”.

`S=C(Nc1ccccc1)Nc1ccc2nc(-c3ccccc3)c(-c3ccccc3)nc2c1` was tested, and the “growth inhibition (GI)” value [1] was “inactive”, the “growth inhibition (GI)” value [2] was “inactive” and the “growth inhibition (GI)” value [3] was “inactive”. The “growth inhibition (GI)” value [4] was “inactive”, the “growth inhibition (GI)” value [5] was “inactive” and the “growth inhibition (GI)” value [6] was “inactive”. The “growth inhibition (GI)” value [7] was “inactive”.

`Cc1nc2ccc(NC(=O)N3CCCC3)cc2nc1C` was tested, and the “growth inhibition (GI)” value [1] was “inactive”, the “growth inhibition (GI)” value [2] was “inactive” and the “growth inhibition (GI)” value [3] was “inactive”. The “growth inhibition (GI)” value [4] was “inactive”, the “growth inhibition (GI)” value [5] was “inactive” and the “growth inhibition (GI)” value [6] was “inactive”. The “growth inhibition (GI)” value [7] was “inactive”.

With `S=C(Nc1ccccc1)Nc1ccc2nc(-c3cccs3)c(-c3cccs3)nc2c1` the “growth inhibition (GI)” value [1] was “inactive”, the “growth inhibition (GI)” value [2] was “inactive” and the “growth inhibition (GI)” value [3] was “inactive”. The “growth inhibition (GI)” value [4] was “inactive”, the “growth inhibition (GI)” value [5] was “inactive” and the “growth inhibition (GI)” value [6] was “inactive”. The “growth inhibition (GI)” value [7] was “inactive”.

Work on `O=C(Nc1ccc2nc(-c3ccccc3)c(-c3ccccc3)nc2c1)N1CCCC1` yielded an inhibition of growth at 20 µM [1] of 54.2%, an inhibition of growth at 20 µM [2] of 18.5% and an inhibition of growth at 20 µM [3] of 56.9%. For the same compound, the inhibition of growth at 20 µM [4] was 11%, the inhibition of growth at 20 µM [5] was 29.4% and the inhibition of growth at 20 µM [6] was 16.7%. The “growth inhibition (GI)” value [7] was “inactive”.

`O=C(Nc1ccc2nc(-c3ccco3)c(-c3ccco3)nc2c1)N1CCOCC1` was tested, and the “growth inhibition (GI)” value [1] was “inactive”, the “growth inhibition (GI)” value [2] was “inactive” and the inhibition of growth at 20 µM [3] was 48.9%. The inhibition of growth at 20 µM [4] was 39.7%, the “growth inhibition (GI)” value [5] was “inactive” and the inhibition of growth at 20 µM [6] was 10.9%. The inhibition of growth at 20 µM [7] was 19.4%.

In the case of `CC(=O)Nc1ccc2nc(-c3ccco3)c(-c3ccco3)nc2c1`, the “growth inhibition (GI)” value [1] was “inactive”, the inhibition of growth at 20 µM [2] was 9% and the inhibition of growth at 20 µM [3] was 57.7%. For the same compound, the inhibition of growth at 20 µM [4] was 57.8%, the “growth inhibition (GI)” value [5] was “inactive” and the inhibition of growth at 20 µM [6] was 20.3%. For the same compound, the inhibition of growth at 20 µM [7] was 7.6%.

`Cc1ccc(S(=O)(=O)Nc2ccc3nc(-c4ccccc4)c(-c4ccccc4)nc3c2)cc1` was tested, and the “growth inhibition (GI)” value [1] was “inactive”, the “growth inhibition (GI)” value [2] was “inactive” and the “growth inhibition (GI)” value [3] was “inactive”. The “growth inhibition (GI)” value [4] was “inactive”, the “growth inhibition (GI)” value [5] was “inactive” and the “growth inhibition (GI)” value [6] was “inactive”. For the same compound, the “growth inhibition (GI)” value [7] was “inactive”.

— ChEMBL document CHEMBL1759840, “2,3-Substituted quinoxalin-6-amine analogs as antiproliferatives: a structure-activity relationship study” (2011)
